{"data": "Experimental data of several laboratories", "cell line": "ACHN", "read-out": "cell growth or viability", "note": "Compare with care: the assays were run in different laboratories."}
{"Compound": "COc1ccc(C(=O)/C=C/c2ccccc2Br)cc1S(N)(=O)=O", "method": "SRB", "time": "48 h", "measurement": "GI50", "result": "1800 nM"}
{"Compound": "COc1cc(-c2ccc(-c3ccc(C(=N)N)nc3)s2)cc(OC)c1OC", "measurement": "GI50", "result": "1730 nM"}
{"Compound": "S=C([S][Au-][P+](CCCCCC[P+]([Au-][S]C(=S)n1cccn1)(c1ccccc1)c1ccccc1)(c1ccccc1)c1ccccc1)n1cccn1", "measurement": "GI50", "result": "1450 nM"}
{"Compound": "COc1ccc(C(=O)/C=C/c2cc3c(cc2Br)OCO3)cc1S(N)(=O)=O", "method": "SRB", "tested at": "10 µM", "measurement": "inhibition", "result": "123%"}
{"Compound": "COc1cccc(Oc2ccccc2NC(=O)CNC(=O)c2cccc3ccccc23)c1", "method": "SRB", "time": "48 h", "measurement": "GI50", "result": "398 nM"}
{"Compound": "COc1ccc(-c2ccc(-c3ccc(C(=N)N)nc3)s2)cc1Cl", "measurement": "GI50", "result": "1770 nM"}
{"Compound": "Cc1cc(C)n(C(=S)[S][Au][PH](CCCCCC[PH]([Au][S]C(=S)n2nc(C)cc2C)(c2ccccc2)c2ccccc2)(c2ccccc2)c2ccccc2)n1", "measurement": "GI50", "result": "752 nM"}
{"Compound": "CC1=CC(=O)C(C(C)C)=CC1=O", "method": "CCK-8", "time": "48 h", "measurement": "IC50", "result": "53000 nM"}
